# Assay outcomes as filed in PubChem.
# WT yeast gro inh = growth inhibition of WT yeast, mitochondrial fusion screen; AID 1362; 190,000 tested, 2.1% active; inhibition, % at 10 µM; mitochondrial fusion phenotypic screen, WT strain; in the data active means inhibition above about 58%; tested in S. cerevisiae
# MPTP block = permeability transition pore inhibition; AID 602449; isolated mouse mitochondria, Ca2+ swelling absorbance, 30 min; 360,000 tested, 1.4% active; inhibition, % at 10 µM;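 active means inhibition of 50% or more, scaled per plate between neutral and stimulator controls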;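 further: 0% = DMSO wells given calcium and 100% = 1 mM EGTA wells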
# EBV gp42 inh = inhibitors of Epstein-Barr virus glycoprotein 42. Fluorescence polarization binding assay, mP read-out. Q1HVG2. inhibition, % (tested at 21.74 µM). AID 1085. 220,000 tested, 0.42% active; in the data active means inhibition above about 50%
# Target sequence (Q1HVG2 whole entry, looked up): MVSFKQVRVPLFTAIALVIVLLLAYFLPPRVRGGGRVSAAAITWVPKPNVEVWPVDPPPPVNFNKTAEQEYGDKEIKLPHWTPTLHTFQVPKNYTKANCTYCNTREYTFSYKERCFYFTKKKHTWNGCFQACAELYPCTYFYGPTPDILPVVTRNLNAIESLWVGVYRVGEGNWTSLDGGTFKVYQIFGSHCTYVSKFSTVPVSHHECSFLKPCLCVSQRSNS
# CHOP inhibitor = CHOP inhibition in unfolded protein response | CHO-K1 CHOP-promoter luciferase, tunicamycin-induced, 15-18 h | inhibition, % at 10 µM | 220,000 tested, 3.8% active;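 active means compounds that reduced the stress-induced luciferase reporter signal by more than about 70% of percent inhibition, limit read from the data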;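 further: 0% = tunicamycin plus vehicle and 100% = wells without tunicamycin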
# TbMetRS inhib = Trypanosoma brucei MetRS inhibition; purified T. brucei MetRS, ATP depletion, Kinase-Glo luminescence; inhibition, % at 11.9 µM; 360,000 tested, 0.4% active; AID 624268;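 active means inhibition above a per-plate cutoff of the control wells' mean inhibition plus 3 SD, cut at about 5.5% in these data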;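 further: 0% = DMSO wells median and 100% = median of wells with control inhibitor compound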
#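 Test system – parasite MetRS enzyme · Reagent – substrates ATP, L-methionine and bulk Escherichia coli tRNA · Doses – 11.9 µM compound single dose, 0.9% DMSO · Times – 15 min enzyme-compound preincubation, 2 h reaction, 10 min detection, 25 °C · Signal – Kinase-Glo luminescence, ATP depletion format · Controls – DMSO-only wells as low control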
# NR3A LBD binder = modulates the human NR3A ligand-binding domain; NR3A LBD differential scanning fluorimetry, Tm shift; 0% = protein alone, 100% = glycine-bound protein; Tm shift relative to glycine control, % at 25 µM; 340,000 tested, 2.5% active;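 active means melting temperature shift of at least 10% of the positive control shift, at one fixed dose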
# Active calls of the source: *; . = no result shown; ! = not confirmed by another sample. Most compounds without a hit are left out; they make up all but 6.4% or so of the library.
SMILES,WT yeast gro inh,MPTP block,EBV gp42 inh,CHOP inhibitor,TbMetRS inhib,NR3A LBD binder
Cc1ccccc1Cn1cccc1/C=C1/C(=N)N2C=CSC2=NC1=O,10.3,-19.7,5.8,24.6,0.1,-1.3
CCOc1ccc2nc(NC(=O)c3ccc(S(=O)(=O)N4CCOCC4)cc3)sc2c1,-9.6,3.6,-6.8,25.2,-0.5,29.3*
N=C(N)SCc1ccccc1Cl,-11.6,0.0,-20.4,-21.4,0.4,-0.9
Cc1nc(SCC(=O)NCCc2ccccc2)c2oc3ccccc3c2n1,1.1,1.0,-7.1,54.7,-1.1,-1.2
Cc1ccccc1N(CC(=O)O)S(C)(=O)=O,20.4,-2.2,-5.6,26.7,0.1,0.8
CCOC(=O)c1cnc2ccc(OCC)cc2c1N(C)Cc1ccccc1,48.3,4.8,-13.0,53.7,-0.4,11.2*
O=C(NC(=S)Nc1nc(-c2cccc([N+](=O)[O-])c2)cs1)c1ccccc1Cl,2.3,4.0,0.4,95.9*,-0.8,-3.1
O=C(CSc1ncnc2sc3c(c12)CCCC3)NC1CCS(=O)(=O)C1 (stereo not given),.,-0.2,.,.,-0.5,0.1
Cc1cc(C)n(C(=O)CNc2cccc(Cl)c2C)n1,-5.3,-0.2,-8.4,49.5,0.1,10.2*
O=C(c1ccc(Cl)cc1[N+](=O)[O-])N(Cc1ccccc1)Cc1ccccc1,60.9*,.,9.1,73.3*,.,.
COc1ccc(C2CC(O)(c3ccccc3)Oc3cc(OC)ccc32)cc1 (stereo not given),.,1.3,-0.5,92.0*,-0.4,-1.0
O=[N+]([O-])c1ccccc1-c1cc(-c2cc(Cl)ccc2O)n[nH]1,69.8,20.0,2.8,76.5*,0.0,17.5*
Cc1ccc(-n2[nH]c(C)c(C=Nc3ccc(S(=O)(=O)Nc4nccs4)cc3)c2=O)cc1C,43.0,-0.1,17.8,22.6,-3.7,14.6*
COc1ccccc1N(CC(O)COc1ccc(C)cc1)S(=O)(=O)c1ccccc1 (stereo not given),33.5,5.9,-14.8,21.1,-0.8,-4.9
CNC(=O)Cn1c(C)cc(=O)c2cccc(C)c21,.,-0.7,-16.8,-9.8,-0.4,-0.9
Cn1c(=O)c2c(nc(NC3CCCCC3)n2CC(=O)C23CC4CC(CC(C4)C2)C3)n(C)c1=O,-9.3,0.2,-4.8,81.2*,-0.5,-8.9
c1coc(-c2nc(-c3ccco3)c(-c3ccco3)nc2-c2ccco2)c1,18.7,3.5,63.1*,-60.2,0.4,-26.7
Cc1c(/C=N\NC(=O)C2COc3ccc(C(C)(C)C)cc3O2)c2ccccc2n1C (stereo not given),29.0,1.5,-3.0,75.6*,-0.4,10.1*
CCOc1ccc(NC(=S)NC(=O)/C=C/c2ccc(OC)c(OC)c2)c([N+](=O)[O-])c1,-6.6,2.6,-10.6,80.6*,-0.2,-2.0
Cn1c(SCC(=O)N2CCCC2)nc2ccccc2c1=O,-3.8,0.5,-24.8,3.2,-0.3,0.7
CCOc1ccc(NC(=S)NC(=O)c2c(Cl)c(C)nn2C)c([N+](=O)[O-])c1,9.3,2.4,-8.6,72.6*,0.1,2.4
CCc1nc2c(OCc3ccc(Cl)cc3)cccn2c1N(C)C(=O)c1ccco1,.,-0.3,.,.,-0.3,.
CCCSc1nc(N2CCOCC2)c2c(c1C#N)CCCC2,53.3,-3.2,-13.1,46.3,-0.2,18.7*
CCCCC(=O)Nc1ccc(C(=O)Nc2ccc(OC)cc2[N+](=O)[O-])cc1,9.0,4.0,-81.7,40.5,0.3,-7.1
COc1ccc(-c2cn[nH]c2-c2ccc(OCc3ccc(F)cc3)cc2O)cc1OC,.,6.5,-3.2,58.1,-0.2,15.9*
SMILES,WT yeast gro inh,MPTP block,EBV gp42 inh,CHOP inhibitor,TbMetRS inhib,NR3A LBD binder
N#Cc1c(NCCN)nc(NCc2ccccc2)c2c1CCN(Cc1ccccc1)C2,.,3.2,.,.,18.8*,-0.6
Cc1c(Cl)ccc2c(C(=O)NCCN3CCCCC3)cc(-c3ccccn3)nc12,94.2*,30.1,-4.7,22.2,-1.0,-1.8
COc1ccc(-c2noc(-c3cccnc3)n2)cc1OC,1.9,1.0,6.6,-11.3,-0.4,-1.1
Cc1ccc(/C=N/N(C)S(=O)(=O)c2ccc(C)cc2)cc1,.,-0.4,.,.,1.3,-0.5
c1cncc(-c2nc(NCc3ccco3)c3ccccc3n2)c1,-5.9,0.0,8.0,31.1,0.3,0.8
CCN1CCc2nc(NC(=O)c3ccccc3)sc2C1,80.9*,-3.5,-18.5,-14.4,-1.0,0.3
Cc1cc(C(=O)Nc2ccc(S(=O)(=O)N3CCOCC3)cc2)ccc1[N+](=O)[O-],.,-1.0,.,.,-0.3,30.4*
C=CCSc1nsc(N)n1,-14.5,-0.2,-14.1,-8.9,-0.5,-0.4
CCCCc1nc(C(N)=O)c2[nH]c(=O)n(-c3ccc(OC)cc3OC)c2n1,.,-0.4,.,.,1.1,-3.3
COCC(=O)n1nc(-c2ccccc2)nc1NCc1ccc(F)cc1,16.0,0.5,-8.1,42.1,-1.2,12.7*
CC(C)(C)c1csc(NC(=O)Cc2cccs2)n1,18.6,0.3,4.9,3.9,-0.9,0.3
CC(C)c1ccc(NC(=O)c2cc(S(=O)(=O)N3CCCC3)c[nH]2)cc1,.,1.5,.,.,-0.2,-11.2
COc1ccc(-c2csc(NC(=O)C3COc4ccccc4O3)n2)cc1OC (stereo not given),64.9*,-1.2,-11.8,46.2,-0.3,-7.6
CCCCCc1ccc(-c2cn(Cc3ccc(C)cc3)nn2)cc1,.,0.0,.,.,-0.4,-3.1
CCSc1nnc(NC(=O)c2cc(-c3ccc(C)c(C)c3O)n[nH]2)s1,-3.9,5.6,-13.6,87.6*,-0.5,0.3
COc1ccc2nc(NC(=O)Nc3ccccc3)sc2c1,6.9,3.8,2.0,25.6,2.1,22.7*
CC1(C)CC(=O)C2=C(C1)Oc1ncn(Cc3ccco3)c(=N)c1C2c1ccccc1 (stereo not given),-9.8,-0.4,-16.5,-10.0,0.0,-0.4
CCC(=O)NC(c1ccccc1)c1c(O)ccc2ccccc12 (stereo not given),.,1.0,.,.,-1.0,-0.7
O=c1c2ccccc2c(/C=N/c2ncn[nH]2)c(O)n1Cc1ccccc1,22.0,1.9,8.6,15.8,-0.2,14.7*!
COC(=O)C1=CO[C@@H](OC2OC(CO)C(O)C(O)C2O)[C@@H]2C(CO)=CC[C@H]12 (stereo not given in full),-8.2,-0.1,-78.8,3.8,-0.3,-0.7
CCN(CC(=O)NCc1cccs1)C(=O)c1ccc(-c2ccccc2F)o1,.,-1.9,.,.,-0.3,-0.3
S=C(N/N=C/c1ccc(Cl)c(Cl)c1)Nc1ccccc1Cl,-2.3,10.0,-11.3,54.6,-0.2,37.9*
Cc1nc(NC(=O)c2ccccc2)sc1-c1csc(Nc2ccc(C(=O)O)cc2)n1,.,0.2,70.8*,63.3,0.2,1.2
CCn1c(=O)c2cc(S(=O)(=O)NCc3ccccc3)ccc2n(CC)c1=O,-2.6,1.4,-9.2,21.8,-0.1,2.4
Cc1ccc(NC(=O)N[C@@H](CC(C)C)C(=O)O)c(C)c1,.,-0.2,2.6,8.6,0.8,-5.8
N#CCC(=O)N/N=C/c1ccc(Cl)cc1,.,0.2,-9.3,-12.6,-0.2,-2.5
